Reference: PMC9359741 (Clinical Cancer Research, 2022)
Where “and” joins values, the source holds several entries; their conditions need not be identical. Equal entries are not always repeated.

Key:
Type in all cases: in vivo, human
[1] = test system: patients with PDA, PD-1/PD-L1 IR advanced solid tumors or prOVCA; test: Phase 2, ARRY-382 300 mg QD plus pembrolizumab 200 mg IV Q3W: adverse events; conditions: for Deaths: mostly disease progression
Summary of the method: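 Open-label study at 12 US centres with three cohorts: pancreatic ductal adenocarcinoma after ≥1 prior systemic line; tumours progressing on anti-PD-1/PD-L1; ovarian, peritoneal or fallopian cancer progressing ≤6 months after ≥4 platinum cycles. Oral test compound 300 mg QD plus anti-PD-1 antibody 200 mg IV every 3 weeks. AEs, SAEs and labs graded by CTCAE v4.03 in all dosed patients; descriptive summary.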

[2] = Phase 2 plasma pharmacokinetics of ARRY-382 and metabolites; conditions: for RAUC (accumulation ratio), geometric mean (geometric %CV) / Ctrough, geometric mean (geometric %CV) / RCmax (accumulation ratio), geometric mean (geometric %CV): Cycle 2 day 1, 300 mg; for AUC(0-t) / AUC / Cmax / Tmax: human, plasma, oral, 300 mg; for AUC(0-t): AUClast; for AUC(0-t) / AUC / Cmax: geometric mean (geometric %CV); for AUC: AUCtau; for Tmax: median (range)
Summary of the method: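 Blood was collected for plasma test compound and its N-oxide, N-desmethyl and sulfate metabolites. Trough samples were taken ≤120 min before the oral dose on cycle 1 day 15 and day 1 of cycles 3–6. Doses were 200–400 mg QD in Phase 1b and 300 mg QD in Phase 2. Non-compartmental parameters were estimated per patient in the PK set, reported as geometric mean (geometric %CV) and Tmax as median (range).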

CSF-1R [3] = test: Phase 1b pharmacodynamic biomarkers
Summary of the method: (§1)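 Blood was drawn for serum CSF-1 and CTX, plus serum osteoprotegerin and non-classical monocytes in Phase 2. Urine was collected for NTX. Samples were taken pre-dose on cycle 1 days 1, 8 and 15, on day 1 of later cycles and at discontinuation. Mean change on cycle 1 day 15 versus cycle 1 day 1 was summarized descriptively, with outliers excluded.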

CSF-1R [4] = test: Phase 2 pharmacodynamic biomarkers; conditions: cycle 1 day 15 compared with cycle 1 day 1
Summary of the method: as §1

[5] = Cycle 1 day 1, PD-1/PD-L1 IR, n = 18
[6] = Cycle 2 day 1, PD-1/PD-L1 IR, n = 6

SMILES: Cc1cccc(Cn2nc(C3CC3)c3c(NC(=O)c4cnc5cc(OCCN6CCN(C)CC6)ccn45)cccc32)n1 [ARRY-382]
- ARRY-382-related SAEs ([1]; PD-1/PD-L1 IR): 15.8%
- ARRY-382-related fatigue ([1]; PD-1/PD-L1 IR): 47.4%
- ARRY-382-related grade ≥3 AEs ([1]; PD-1/PD-L1 IR): 57.9%
- ARRY-382-related increased CPK ([1]; PD-1/PD-L1 IR): 47.4%
- ARRY-382-related nausea ([1]; PD-1/PD-L1 IR): 42.1%
- Dose reduction or interruption of ARRY-382 due to AEs ([1]; PD-1/PD-L1 IR): 13 (68.4%) n (%)
- Patients with ≥1 dose reduction or interruption of ARRY-382 ([1]; PD-1/PD-L1 IR): 15 (78.9%) n (%)
- Permanent discontinuations due to AEs ([1]; PD-1/PD-L1 IR): 1 (5.3%) n (%)
- ARRY-382-related AEs: ALT increased ([1]; PD-1/PD-L1 IR, N = 19): 2 (10.5) n (%)
- ARRY-382-related AEs: AST increased ([1]; PD-1/PD-L1 IR, N = 19): 6 (31.6) n (%)
- ARRY-382-related AEs: All AEs ([1]; PD-1/PD-L1 IR, N = 19): 17 (89.5%) n (%) and 17 (89.5) n (%)
- ARRY-382-related AEs: Amylase increased ([1]; PD-1/PD-L1 IR, N = 19): 4 (21.1) n (%)
- ARRY-382-related AEs: Blood CPK increased ([1]; PD-1/PD-L1 IR, N = 19): 9 (47.4) n (%)
- ARRY-382-related AEs: Decreased appetite ([1]; PD-1/PD-L1 IR, N = 19): 3 (15.8) n (%)
- ARRY-382-related AEs: Diarrhea ([1]; PD-1/PD-L1 IR, N = 19): 5 (26.3) n (%)
- ARRY-382-related AEs: Fatigue ([1]; PD-1/PD-L1 IR, N = 19): 9 (47.4) n (%)
- ARRY-382-related AEs: Nausea ([1]; PD-1/PD-L1 IR, N = 19): 8 (42.1) n (%)
- ARRY-382-related AEs: Vomiting ([1]; PD-1/PD-L1 IR, N = 19): 7 (36.8) n (%)
- Deaths ([1]; PD-1/PD-L1 IR): 10 (52.6%) n (%)
- ARRY-382-related SAEs ([1]; PDA): 11.1%
- ARRY-382-related fatigue ([1]; PDA): 33.3%
- ARRY-382-related grade ≥3 AEs ([1]; PDA): 25.9%
- ARRY-382-related increased AST ([1]; PDA): 18.5%
- ARRY-382-related increased CPK ([1]; PDA): 18.5%
- ARRY-382-related nausea ([1]; PDA): 18.5%
- Dose reduction or interruption of ARRY-382 due to AEs ([1]; PDA): 10 (37.0%) n (%)
- Patients with ≥1 dose reduction or interruption of ARRY-382 ([1]; PDA): 16 (59.3%) n (%)
- Permanent discontinuations due to AEs ([1]; PDA): 4 (14.8%) n (%)
- ARRY-382-related AEs: ALT increased ([1]; PDA, N = 27): 4 (14.8) n (%)
- ARRY-382-related AEs: AST increased ([1]; PDA, N = 27): 5 (18.5) n (%)
- ARRY-382-related AEs: All AEs ([1]; PDA, N = 27): 17 (63.0%) n (%) and 17 (63.0) n (%)
- ARRY-382-related AEs: Amylase increased ([1]; PDA, N = 27): 2 (7.4) n (%)
- ARRY-382-related AEs: Blood CPK increased ([1]; PDA, N = 27): 5 (18.5) n (%)
- ARRY-382-related AEs: Decreased appetite ([1]; PDA, N = 27): 5 (18.5) n (%)
- ARRY-382-related AEs: Diarrhea ([1]; PDA, N = 27): 4 (14.8) n (%)
- ARRY-382-related AEs: Fatigue ([1]; PDA, N = 27): 9 (33.3) n (%)
- ARRY-382-related AEs: Nausea ([1]; PDA, N = 27): 5 (18.5) n (%)
- ARRY-382-related AEs: Vomiting ([1]; PDA, N = 27): 2 (7.4) n (%)
- Deaths ([1]; PDA): 20 (74.1%) n (%)
- ARRY-382-related AEs: ALT increased ([1]; Total, N = 57): 10 (17.5) n (%)
- ARRY-382-related AEs: AST increased ([1]; Total, N = 57): 15 (26.3) n (%)
- ARRY-382-related AEs: All AEs ([1]; Total, N = 57): 43 (75.4%) n (%) and 43 (75.4) n (%)
- ARRY-382-related AEs: Amylase increased ([1]; Total, N = 57): 6 (10.5) n (%)
- ARRY-382-related AEs: Blood CPK increased ([1]; Total, N = 57): 16 (28.1) n (%)
- ARRY-382-related AEs: Decreased appetite ([1]; Total, N = 57): 8 (14.0) n (%)
- ARRY-382-related AEs: Diarrhea ([1]; Total, N = 57): 9 (15.8) n (%)
- ARRY-382-related AEs: Fatigue ([1]; Total, N = 57): 18 (31.6) n (%)
- ARRY-382-related AEs: Nausea ([1]; Total, N = 57): 16 (28.1) n (%)
- ARRY-382-related AEs: Vomiting ([1]; Total, N = 57): 10 (17.5) n (%)
- Patients with ≥1 TEAE ([1]; in each cohort): > 90%
- Patients with a Grade 4 AE ([1]; overall): 7 (12.3%) n (%)
- Patients with a grade 3 AE ([1]; overall): 33 (57.9%) n (%)
- Periorbital edema ([1]; overall): 7.0%
- Patients with a grade 5 AE ([1]; overall, none related to study treatment): 3 (5.3%) n (%)
- ARRY-382-related SAEs ([1]; prOVCA): 0.0%
- ARRY-382-related grade ≥3 AEs ([1]; prOVCA): 45.5%
- Dose reduction or interruption of ARRY-382 due to AEs ([1]; prOVCA): 7 (63.6%) n (%)
- Patients with ≥1 dose reduction or interruption of ARRY-382 ([1]; prOVCA): 7 (63.6%) n (%)
- Permanent discontinuations due to AEs ([1]; prOVCA): 1 (9.1%) n (%)
- Treatment discontinuations due to AEs (primary reason) ([1]; prOVCA): 2 (18.2%) n (%)
- ARRY-382-related AEs: ALT increased ([1]; prOVCA, N = 11): 4 (36.4) n (%)
- ARRY-382-related AEs: AST increased ([1]; prOVCA, N = 11): 4 (36.4) n (%)
- ARRY-382-related AEs: All AEs ([1]; prOVCA, N = 11): 9 (81.8%) n (%) and 9 (81.8) n (%)
- ARRY-382-related AEs: Amylase increased ([1]; prOVCA, N = 11): 0 (0.0) n (%)
- ARRY-382-related AEs: Blood CPK increased ([1]; prOVCA, N = 11): 2 (18.2) n (%)
- ARRY-382-related AEs: Decreased appetite ([1]; prOVCA, N = 11): 0 (0.0) n (%)
- ARRY-382-related AEs: Diarrhea ([1]; prOVCA, N = 11): 0 (0.0) n (%)
- ARRY-382-related AEs: Fatigue ([1]; prOVCA, N = 11): 0 (0.0) n (%)
- ARRY-382-related AEs: Nausea ([1]; prOVCA, N = 11): 3 (27.3) n (%)
- ARRY-382-related AEs: Vomiting ([1]; prOVCA, N = 11): 1 (9.1) n (%)
- Deaths ([1]; prOVCA): 5 (45.5%) n (%)
- RAUC (accumulation ratio), geometric mean (geometric %CV) ([2]; Overall): 2.49 (35.6)
- Ctrough, geometric mean (geometric %CV) ([2]; Overall, n = 15): 796 (86.9) ng/mL
- RCmax (accumulation ratio), geometric mean (geometric %CV) ([2]; Overall, n = 15): 2.06 (41.9)
- RAUC (accumulation ratio), geometric mean (geometric %CV) ([2]; PD-1/PD-L1 IR, n = 3): 2.67 (36.2)
- Ctrough, geometric mean (geometric %CV) ([2]; PD-1/PD-L1 IR, n = 6): 878 (70.1) ng/mL
- RCmax (accumulation ratio), geometric mean (geometric %CV) ([2]; PD-1/PD-L1 IR, n = 6): 2.52 (39.9)
- RAUC (accumulation ratio), geometric mean (geometric %CV) ([2]; PDA, n = 3): 3.41 (23.6)
- Ctrough, geometric mean (geometric %CV) ([2]; PDA, n = 4): 1,480 (17.5) ng/mL
- RCmax (accumulation ratio), geometric mean (geometric %CV) ([2]; PDA, n = 4): 2.07 (53.6)
- RAUC (accumulation ratio), geometric mean (geometric %CV) ([2]; prOVCA, n = 4): 1.87 (16.7)
- Ctrough, geometric mean (geometric %CV) ([2]; prOVCA, n = 5): 438 (86.5) ng/mL
- RCmax (accumulation ratio), geometric mean (geometric %CV) ([2]; prOVCA, n = 5): 1.62 (24.7)
- AUC(0-t) ([2]; Cycle 1 day 1, Overall, n = 55): 6310 ng·h/mL
- AUC(0-t) [2, 5]: 6320 ng·h/mL
- AUC(0-t) ([2]; Cycle 1 day 1, PDA, n = 26): 6350 ng·h/mL
- AUC(0-t) ([2]; Cycle 1 day 1, prOVCA, n = 11): 6210 ng·h/mL
- AUC(0-t) ([2]; Cycle 2 day 1, Overall, n = 15): 28500 ng·h/mL
- AUC(0-t) [2, 6]: 26600 ng·h/mL
- AUC(0-t) ([2]; Cycle 2 day 1, PDA, n = 4): 47100 ng·h/mL
- AUC(0-t) ([2]; Cycle 2 day 1, prOVCA, n = 5): 20700 ng·h/mL
- AUC ([2]; Cycle 2 day 1, Overall, n = 15): 30600 ng·h/mL
- AUC [2, 6]: 32100 ng·h/mL
- AUC ([2]; Cycle 2 day 1, PDA, n = 4): 47100 ng·h/mL
- AUC ([2]; Cycle 2 day 1, prOVCA, n = 5): 20700 ng·h/mL
- Cmax ([2]; Cycle 1 day 1, Overall, n = 55): 1270 ng/mL
- Cmax [2, 5]: 1240 ng/mL
- Cmax ([2]; Cycle 1 day 1, PDA, n = 26): 1290 ng/mL
- Cmax ([2]; Cycle 1 day 1, prOVCA, n = 11): 1260 ng/mL
- Cmax ([2]; Cycle 2 day 1, Overall, n = 15): 2080 ng/mL
- Cmax [2, 6]: 2130 ng/mL
- Cmax ([2]; Cycle 2 day 1, PDA, n = 4): 2820 ng/mL
- Cmax ([2]; Cycle 2 day 1, prOVCA, n = 5): 1580 ng/mL
- Tmax [2, 5]: 1.97 h
- Tmax ([2]; Cycle 1 day 1, prOVCA, n = 11): 2 h
- Tmax [2, 6]: 2 h
- Tmax ([2]; Cycle 2 day 1, PDA, n = 4): 3.03 h
- Change in mean CTX or NTX (CSF-1R [3]; cycle 1 day 15 compared with cycle 1 day 1): no changes
- Increase in mean serum CSF-1 (CSF-1R [3]; cycle 1 day 15 versus cycle 1 day 1, P < 0.05): 4.5 fold
- Change in mean CTX or NTX (CSF-1R [4]): no significant changes
